Test results: ChEMBL document CHEMBL3352789, “Chemical and computational methods for the characterization of covalent reactive groups for the prospective design of irreversible inhibitors” (J Med Chem, 2014)

Experiments:
[1] = Reactivity of covalent reactive group using GSH reaction assessed as pseudo-first-order reaction at 37 degC by mass spectrometry
Procedure, shortened: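 Automated liquid handler at 37 °C under N2 with degassed solutions. The mix holds 1 mM electrophile, 10 mM GSH and 0.10 mM indoprofen internal standard in 100 mM potassium phosphate pH 7.4:ACN 90:10. Sampling was hourly for 7 h, each sample diluted 10-fold in water. Pseudo-first-order k gives t1/2. Controls had no GSH.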

[2] = Reactivity of covalent reactive group using GSH reaction assessed as pseudo-first-order reaction at 60 degC by mass spectrometry
[3] = GSH reactivity assessed as reaction half life through transition state modeling at pH 7.4; assay type: physicochemical; settings: glutathione (GSH) reaction mixture
[4] = Reactivity of covalent reactive group using GSH reaction assessed as pseudo-first-order reaction at 37 degC by nuclear magnetic resonance spectroscopy
Procedure, shortened: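 Electrophile standard at 2 mM and GSH solution at 20 mM, both in 100 mM phosphate pH 7.4 with 10% D2O, combined in an NMR tube. 1D 1H spectra with presaturation were acquired hourly for about 19 h. Pseudo-first-order k came from the natural log of the electrophile resonance area versus time, converted to t1/2.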

Structure (SMILES)	K [1]	K [2]	half-life [3]	K [4]
CN1CC=CC1=O	0.4 ×10⁻³ /min			
C=C(C)C(=O)Nc1ccccc1		0.2 ×10⁻³ /min		
CNC(=O)CBr	> 140 ×10⁻³ /min		< 0.08 h	
CNC(=O)C1=CCCC1		< 0.2 ×10⁻³ /min		
CNC(=O)/C=C/CN1CCOCC1			28 h	
CC1CCCN1C#N (stereo unspecified)				0.6 ×10⁻³ /min
CNC(=O)C(C)Cl (stereo unspecified)		0.6 ×10⁻³ /min		
C=CC(=O)NCc1cccc(OC)c1	0.4 ×10⁻³ /min			
CNC(=O)C1=CCC1		0.6 ×10⁻³ /min		
C=CC(=O)N1CCCCC1	0.4 ×10⁻³ /min			
N#CN1CCCCC1				0.8 ×10⁻³ /min
CN1CCC=CS1(=O)=O	0.2 ×10⁻³ /min			
C=CC(=O)NC			17 h	0.7 ×10⁻³ /min
C=C(C)S(=O)(=O)NC	< 0.2 ×10⁻³ /min	0.4 ×10⁻³ /min		
CN1CC=CS1(=O)=O	0.4 ×10⁻³ /min			
CC#CC(=O)NC				0.3 ×10⁻³ /min
CNC(=O)CCl	3.6 ×10⁻³ /min		3.2 h	
N#CN1CCCC1 [CYANO-PYRROLIDINE]			2.2 h	5.3 ×10⁻³ /min
N#Cc1ccccn1			25 h	0.5 ×10⁻³ /min
C/C=C(\C)S(=O)(=O)NC		< 0.2 ×10⁻³ /min		
